High-throughput results (PubChem)
Many of the other results were omitted from the sample, so hits are more common in it than they were.
HUVEC inhibit – human endothelial cell proliferation inhibition | HUVEC proliferation, CellTiter-Glo luminescence, 72 h; stronger effect = lower value | viability, % at 10 µM (by protocol) | hit rate 1.1% among 86,000 | AID 648;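 active = viability at or below 30%; inactive = viability above 30%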;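 note: 100% = median luminescence of DMSO-only cell control wells on each plate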
Fibroblast inh – blocks proliferation of human lung fibroblasts; LL 47 human lung fibroblast viability, ATP luminescence; stronger effect = lower value; viability, % at 10 µM; hit rate 1.1% among 85,000; AID 719;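 active = viability at or below 50% in the single dose screen; inactive = viability above 50%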;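 note: compound exposure lasted 72 h before the ATP readout; 100% = median luminescence of untreated cell-only wells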
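Assay system: human lung fibroblast line LL 47, low passage. Input: 1,150 fibroblasts seeded per well. Times: overnight cell rest, 72 h compound treatment at 37 °C. Evaluation: % viability of median cell-only signal. Technique: luminescent ATP detection, CellTiter-Glo. Control set: cell-only wells, no compound.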
HCT116 PTEN-null – PTEN-deleted cell growth suppression; hit rate 1.2% among 140,000; AID 827; HCT116 PTEN-null viability, CellTiter-Glo, 60 h; stronger effect = lower value; viability, % at 10 µM;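 active = viability at or below a set limit, 4 SD under the median of all tested compounds, cut at about 3.7% in these data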;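 note: PTEN knockout HCT116 line with beta catenin targeted HCT116 as companion control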
bCat KO growth – beta-catenin-lacking colon tumor cell growth suppression; HCT116 beta-catenin knockout viability, CellTiter-Glo, 60 h; stronger effect = lower value; viability, % at 10 µM; hit rate 1.5% among 140,000;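 active = viability at or under a set limit, the compound median less 4 SD, cut at about 6% in these data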;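 note: 0% = Hyamine 1622 control at 20 µM and 100% = untreated cell control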
H69AR growth 86K – blocks growth of human H69AR lung tumor cells. H69AR lung tumor viability, ATP luminescence, 72 h; stronger effect = lower value. viability, % at 10 µM. hit rate 6% among 85,000. AID 598;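 active = viability at or below 40%; inactive = viability above 40%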;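 note: multidrug resistant small cell line overexpressing MRP-1 efflux transporter; 100% = mean luminescence of untreated control wells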
* hit, by the source's call.

Screening COC(=O)c1ccc2c(=O)n(Cc3ccco3)c(SCC(=O)Nc3ccc(C)c(Cl)c3)nc2c1 returned HUVEC inhibit 50.2, Fibroblast inh 11.8*, HCT116 PTEN-null 8.1, bCat KO growth 9.1 and H69AR growth 86K 8.1*.
For CC1CCN(S(=O)(=O)c2ccc3c(c2)oc(=O)n3CC(=O)N2CCc3ccccc3C2)CC1 the results were HUVEC inhibit 91.9, Fibroblast inh 86.3, HCT116 PTEN-null 89.8, bCat KO growth 84.8 and H69AR growth 86K 18.3*.
COc1ccc(-c2cc(C(=O)Nc3c(C)nn(Cc4ccccc4Cl)c3C)no2)cc1 was read as HUVEC inhibit 88.1, Fibroblast inh 90.0, HCT116 PTEN-null 65.1, bCat KO growth 62.2 and H69AR growth 86K 32.8*.
Screening O=C(OCc1c(Cl)cccc1Cl)c1ccncc1 returned HCT116 PTEN-null 92.6 and bCat KO growth 91.0.
Screening O=C(N/N=C/c1cn(-c2ccccc2)nc1-c1cc2ccccc2o1)c1ccncc1 returned HCT116 PTEN-null 10.0 and bCat KO growth 17.1.
O=C1CC(c2ccco2)CC2=C1C1c3ccccc3C(=O)N1c1ccccc1N2 (stereo not drawn) was read as HUVEC inhibit 71.2, Fibroblast inh 87.1, HCT116 PTEN-null 5.8, bCat KO growth 8.1 and H69AR growth 86K 46.5.
`CCC(C)N=Cc1c(NCc2ccco2)nc2c(C)cccn2c1=O` (stereo not drawn) gave HUVEC inhibit 78.2, Fibroblast inh 94.4, HCT116 PTEN-null 79.1, bCat KO growth 89.0 and H69AR growth 86K 69.5.
CCOc1ccc(C(=O)N/N=C(\c2ccccc2)c2ccccn2)cc1 was read as HCT116 PTEN-null 2.6* and bCat KO growth 3.7*.
For CN(C)c1ncc(C2=C(Cl)C(=O)C(N3CCCC3)=C(Cl)C2=O)s1 the results were HUVEC inhibit 22.6*, Fibroblast inh 69.5, HCT116 PTEN-null 1.6*, bCat KO growth 1.4* and H69AR growth 86K 89.2.
For Cc1cc(C)n(-c2nnc3n2N=C(c2ccccc2)CS3)n1 the results were HUVEC inhibit 88.0, Fibroblast inh 104.9, HCT116 PTEN-null 104.5, bCat KO growth 99.6 and H69AR growth 86K 81.8.
Screening O=C(CSc1nnnn1C1CCCCC1)NCc1ccccc1 returned HUVEC inhibit 100.3, Fibroblast inh 100.6, HCT116 PTEN-null 88.2, bCat KO growth 90.7 and H69AR growth 86K 92.1.
COc1ccc(NCc2nnc(SCc3ccc(Cl)cc3)n2-c2ccccc2)cc1 was read as HCT116 PTEN-null 44.1 and bCat KO growth 42.6.
O=C(Nc1ccc([N+](=O)[O-])cc1)Nc1ccc(OC(F)F)c(Cl)c1 was read as HCT116 PTEN-null 1.1* and bCat KO growth 1.0*.
CCNC(=O)Cn1c(=O)c2c(ncn2Cc2ccccc2)n(Cc2ccccc2)c1=O was read as HUVEC inhibit 100.1, Fibroblast inh 98.2, HCT116 PTEN-null 94.7, bCat KO growth 89.8 and H69AR growth 86K 78.1.
Screening CCOC(=O)COc1ccccc1/C=C\[N+](=O)[O-] returned HCT116 PTEN-null 86.4 and bCat KO growth 79.2.
Screening CCN(CC)S(=O)(=O)c1ccc(N2CCOCC2)c(NS(=O)(=O)c2ccc(C)c(C)c2)c1 returned HCT116 PTEN-null 75.5 and bCat KO growth 79.9.
For COc1cc(OC)cc(-c2ncc3ccccn23)c1 the results were HUVEC inhibit 80.8, Fibroblast inh 97.7, HCT116 PTEN-null 83.5, bCat KO growth 75.7 and H69AR growth 86K 38.1*.
`CCOC(=O)c1nnc(-c2ccc(C)cc2)nc1Sc1ccc(Cl)cc1` gave HUVEC inhibit 68.8, Fibroblast inh 73.8, HCT116 PTEN-null 26.8, bCat KO growth 35.8 and H69AR growth 86K 3.3*.
For CCOn1c(=O)c(-c2cc3ccccc3o2)[n+]([O-])c2ccccc21 the results were HUVEC inhibit 81.1, Fibroblast inh 85.8, HCT116 PTEN-null 97.3, bCat KO growth 92.1 and H69AR growth 86K 51.0.
Screening COc1ccc(OC)c(S(=O)(=O)Nc2ccc(O)c3ccccc23)c1 returned HUVEC inhibit 2.3*, Fibroblast inh 54.9, HCT116 PTEN-null 2.0*, bCat KO growth 1.8* and H69AR growth 86K 1.9*.
`Cc1ccc(NC(=O)COc2ccc(Br)cc2C)cc1` gave HCT116 PTEN-null 95.0 and bCat KO growth 96.2.
For COC(=O)c1cc(OC)c(OC)cc1NC(=O)c1c(-c2ccccc2Cl)noc1C the results were HUVEC inhibit 89.0, HCT116 PTEN-null 57.6, bCat KO growth 79.2 and H69AR growth 86K 34.7*.
For CCOC(=O)CSC1=C(C#N)C(c2ccc(C)o2)CC(=O)N1 (stereo not drawn) the results were HUVEC inhibit 33.5, Fibroblast inh 48.6*, HCT116 PTEN-null 15.9, bCat KO growth 11.7 and H69AR growth 86K 94.3.
Screening C=C1C(=O)C=C2CN(C(=O)c3ccccc3)[C@@](Cc3ccc(F)cc3)(C(=O)OC)[C@@H]12 returned HCT116 PTEN-null 1.0* and bCat KO growth 0.9*.
Screening CCCCn1c(=N)n(CC(O)COc2cccc(C)c2)c2ccccc21 (stereo not drawn) returned HUVEC inhibit 87.4, Fibroblast inh 70.0, HCT116 PTEN-null 1.5*, bCat KO growth 1.7* and H69AR growth 86K 1.6*.
For Cc1cc(C)c2c3c(sc2n1)C1(CCSCC1)C(C#N)=C(N)O3 the results were HCT116 PTEN-null 80.1 and bCat KO growth 77.3.
Screening C=CCS(=O)(=O)c1nc2ccccc2s1 returned HUVEC inhibit 81.2, Fibroblast inh 76.6, HCT116 PTEN-null 23.6, bCat KO growth 11.1 and H69AR growth 86K 1.1*.
`Cc1[nH]n(-c2ccc([N+](=O)[O-])cc2)c(=O)c1C=NCCN1CCN(C(=O)c2ccc(Br)cc2)CC1` gave HUVEC inhibit 66.0, Fibroblast inh 70.9, HCT116 PTEN-null 53.9, bCat KO growth 57.7 and H69AR growth 86K 39.5*.
`CCOC(=O)c1ccc(NC(=O)CCc2nc(-c3ccc(Cl)cc3)no2)cc1` gave HUVEC inhibit 57.1, Fibroblast inh 91.6, HCT116 PTEN-null 11.1, bCat KO growth 14.8 and H69AR growth 86K 24.2*.
Screening CCCc1nc2oc(C(=O)c3ccccc3)c(N)c2c2c1COC(C)(C)C2 returned HUVEC inhibit 46.7, Fibroblast inh 40.5*, HCT116 PTEN-null 44.6, bCat KO growth 35.5 and H69AR growth 86K 5.7*.
CCn1c(SCC(=O)Nc2nc3c(s2)CCCC3)nc2c1c(=O)n(C)c(=O)n2C was read as HUVEC inhibit 92.4, Fibroblast inh 86.3 and H69AR growth 86K 16.9*.
For C/C(=N\NC(=O)c1c(-c2ccccc2Cl)noc1C)c1cccc(NC(=O)C(C)C)c1 the results were HCT116 PTEN-null 94.6 and bCat KO growth 99.9.
